Reference: article PMC2831464 (Clinical cancer research : an official journal of the …, 2010)
Several values for one entry are separate records, joined by “and”; a condition that tells them apart may be missing. Equal values may be shown once. Entries after “also recorded” stand apart in the source; their conditions may differ.

Tests used:
UGT1A1 = details: cited from earlier work
[1] = system: refractory solid malignancies; assay: Tumor response per RECIST v1.0; format: in vivo, human
UGT1A8 = details: cited from earlier work
[2] = Plasma pharmacokinetics of AR-67 lactone and carboxylate; format: in vivo, human; details: for Cmax, total: observed at 45 min of 1-hr infusion
How it was run: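 Test compound was given as a 1-h IV infusion daily × 5. Heparinized blood was drawn on days 1 and 4 of cycle 1: pre-dose, 5, 45 and 65 min, and 1.5, 2, 4, 6, 8 and 24 h after infusion start. Plasma lactone and carboxylate were quantified by validated HPLC-fluorescence. Parameters were noncompartmental. Cmax was the observed 45-min value. Half-life required ≥3 elimination-phase points.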

[3] = day 1 cycle 1, 1.2 mg/m^2 (n=2), mean
[4] = day 1 cycle 1, 1.67 mg/m^2 (n=3), mean
[5] = day 1 cycle 1, 2.34 mg/m^2 (n=3), mean
[6] = day 1 cycle 1, 3.23 mg/m^2 (n=3), mean
[7] = day 1 cycle 1, 4.5 mg/m^2 (n=1)
[8] = day 1 cycle 1, 6.3 mg/m^2 (n=1)
[9] = day 1 cycle 1, 7.5 mg/m^2 (n=7), mean
[10] = day 1 cycle 1, 8.9 mg/m^2 (n=4), mean
[11] = day 1 cycle 1, 12.4 mg/m^2 (n=2), mean
[12] = day 4 cycle 1, 1.2 mg/m^2 (n=1)
[13] = day 4 cycle 1, 1.67 mg/m^2 (n=3), mean
[14] = day 4 cycle 1, 2.34 mg/m^2 (n=3), mean
[15] = day 4 cycle 1, 3.23 mg/m^2 (n=3), mean
[16] = day 4 cycle 1, 4.5 mg/m^2 (n=1)
[17] = day 4 cycle 1, 6.3 mg/m^2 (n=1)
[18] = day 4 cycle 1, 7.5 mg/m^2 (n=7), mean
[19] = day 4 cycle 1, 8.9 mg/m^2 (n=4), mean
[20] = day 4 cycle 1, 12.4 mg/m^2 (n=2), mean

For `CC[C@@]1(O)C(=O)OCc2c1cc1n(c2=O)Cc2c-1nc1ccc(O)cc1c2[Si](C)(C)C(C)(C)C` [AR-67, 7-t-butyldimethylsilyl-10-hydroxycamptothecin], the UGT1A1 mediated glucuronidation (UGT1A1) is given as “does not undergo”, the “subjects with stable disease” value ([1]; 22 subjects evaluable) is given as “Four” and the “duration of prolonged partial response” value ([1]; one patient) is given as greater than 16 months. The “response per RECIST v1.0” value ([1]; one subject, squamous cell carcinoma of the lung (NSCLC), dosage level 5.5, ten cycles) was “prolonged partial response”, the “time after end of cycle 10 with partial response maintained” value ([1]; recurrent NSCLC patient, 10 cycles, as of this writing) was no less than 7 months and the “metabolism by UGT1A8” value (UGT1A8) was “extensively metabolized”. For the same compound, the “clearance with increasing dosage” value ([2]; 1.2–12.4 mg/m^2/day) was “clearance was constant”, the “decrease in AUC between days 1 and 4” value ([2]; all patients, dexamethasone co-treatment) was ~ 20% and the “drug accumulation on day 4” value ([2]; daily × 5 dosing, cycle 1) was “No drug accumulation was observed; also recorded: no evidence of accumulation”. For the same compound, the Clearancetotal [2, 3] was 13.8 L/hr/m^2, the “Lactone AUC(0−∞)” value [2, 3] was 81 ng·h/mL and the “Total AUC(0−∞)” value [2, 3] was 88 ng·h/mL. The “Vss, total” value [2, 3] was 7.4 L/m^2, the “Cmax, total” value [2, 3] was 77.6 ng/mL and the Clearancetotal [2, 4] was 13.2 L/hr/m^2. For the same compound, the “Lactone AUC(0−∞)” value [2, 4] was 117 ng·h/mL, the “Total AUC(0−∞)” value [2, 4] was 128 ng·h/mL and the “Vss, total” value [2, 4] was 13.1 L/m^2. For the same compound, the “Cmax, total” value [2, 4] was 96.9 ng/mL, the Clearancetotal [2, 5] was 14.1 L/hr/m^2 and the “Lactone AUC(0−∞)” value [2, 5] was 186 ng·h/mL. The “Total AUC(0−∞)” value [2, 5] was 201 ng·h/mL, the “Vss, total” value [2, 5] was 13.5 L/m^2 and the “Cmax, total” value [2, 5] was 158.9 ng/mL. For the same compound, the Clearancetotal [2, 6] was 11.6 L/hr/m^2, the “Lactone AUC(0−∞)” value [2, 6] was 269 ng·h/mL and the “Total AUC(0−∞)” value [2, 6] was 290 ng·h/mL. For the same compound, the “Vss, total” value [2, 6] was 9.6 L/m^2, the “Cmax, total” value [2, 6] was 221.9 ng/mL and the Clearancetotal [2, 7] was 21 L/hr/m^2. For the same compound, the “Lactone AUC(0−∞)” value [2, 7] was 179 ng·h/mL, the “Total AUC(0−∞)” value [2, 7] was 214 ng·h/mL and the “Vss, total” value [2, 7] was 32.7 L/m^2. The “Cmax, total” value [2, 7] was 117.8 ng/mL, the Clearancetotal [2, 8] was 12.9 L/hr/m^2 and the “Lactone AUC(0−∞)” value [2, 8] was 334 ng·h/mL. For the same compound, the “Total AUC(0−∞)” value [2, 8] was 490 ng·h/mL, the “Vss, total” value [2, 8] was 51.6 L/m^2 and the “Cmax, total” value [2, 8] was 168.5 ng/mL. For the same compound, the Clearancetotal [2, 9] was 13.1 L/hr/m^2, the “Lactone AUC(0−∞)” value [2, 9] was 498 ng·h/mL and the “T(1/2)total” value [2, 9] was 1.4 h. For the same compound, the “Total AUC(0−∞)” value [2, 9] was 581 ng·h/mL, the “Vss, total” value [2, 9] was 18.7 L/m^2 and the “Cmax, total” value [2, 9] was 349.7 ng/mL. The Clearancetotal [2, 10] was 18.9 L/hr/m^2, the “Lactone AUC(0−∞)” value [2, 10] was 471 ng·h/mL and the “T(1/2)total” value [2, 10] was 1.6 h. For the same compound, the “Total AUC(0−∞)” value [2, 10] was 502 ng·h/mL, the “Vss, total” value [2, 10] was 30.1 L/m^2 and the “Cmax, total” value [2, 10] was 290.6 ng/mL. The Clearancetotal [2, 11] was 15.8 L/hr/m^2, the “Lactone AUC(0−∞)” value [2, 11] was 686 ng·h/mL and the “T(1/2)total” value [2, 11] was 1.1 h. The “Total AUC(0−∞)” value [2, 11] was 786 ng·h/mL, the “Vss, total” value [2, 11] was 18.1 L/m^2 and the “Cmax, total” value [2, 11] was 464.7 ng/mL. The Clearancetotal ([2]; day 1 cycle 1, All dosage levels (N=26), mean) was 14.5 ±4.1 L/hr/m^2 and 14.5 L/hr/m^2, the “T(1/2)total” value ([2]; day 1 cycle 1, All dosage levels, mean) was 1.4 h and the Clearancetotal [2, 12] was 23.6 L/hr/m^2. The “Lactone AUC(0−∞)” value [2, 12] was 49 ng·h/mL, the “Total AUC(0−∞)” value [2, 12] was 51 ng·h/mL and the “Vss, total” value [2, 12] was 15.6 L/m^2. The “Cmax, total” value [2, 12] was 51.6 ng/mL, the Clearancetotal [2, 13] was 16.7 L/hr/m^2 and the “Lactone AUC(0−∞)” value [2, 13] was 109 ng·h/mL. The “Total AUC(0−∞)” value [2, 13] was 115 ng·h/mL, the “Vss, total” value [2, 13] was 16.3 L/m^2 and the “Cmax, total” value [2, 13] was 74.6 ng/mL. For the same compound, the Clearancetotal [2, 14] was 15.3 L/hr/m^2, the “Lactone AUC(0−∞)” value [2, 14] was 137 ng·h/mL and the “Total AUC(0−∞)” value [2, 14] was 154 ng·h/mL. The “Vss, total” value [2, 14] was 7.9 L/m^2, the “Cmax, total” value [2, 14] was 137.8 ng/mL and the Clearancetotal [2, 15] was 13.3 L/hr/m^2. The “Lactone AUC(0−∞)” value [2, 15] was 236 ng·h/mL, the “Total AUC(0−∞)” value [2, 15] was 255 ng·h/mL and the “Vss, total” value [2, 15] was 10.6 L/m^2. For the same compound, the “Cmax, total” value [2, 15] was 195 ng/mL, the Clearancetotal [2, 16] was 24.2 L/hr/m^2 and the “Lactone AUC(0−∞)” value [2, 16] was 149 ng·h/mL. The “Total AUC(0−∞)” value [2, 16] was 186 ng·h/mL, the “Vss, total” value [2, 16] was 45.3 L/m^2 and the “Cmax, total” value [2, 16] was 82.5 ng/mL. The Clearancetotal [2, 17] was 14.7 L/hr/m^2, the “Lactone AUC(0−∞)” value [2, 17] was 327 ng·h/mL and the “Total AUC(0−∞)” value [2, 17] was 429 ng·h/mL. The “Vss, total” value [2, 17] was 35.3 L/m^2, the “Cmax, total” value [2, 17] was 166.4 ng/mL and the Clearancetotal [2, 18] was 16.8 L/hr/m^2. For the same compound, the “Lactone AUC(0−∞)” value [2, 18] was 411 ng·h/mL, the “T(1/2)total” value [2, 18] was 1.8 h and the “Total AUC(0−∞)” value [2, 18] was 478 ng·h/mL. The “Vss, total” value [2, 18] was 25.6 L/m^2, the “Cmax, total” value [2, 18] was 308.6 ng/mL and the Clearancetotal [2, 19] was 18.6 L/hr/m^2. The “Lactone AUC(0−∞)” value [2, 19] was 397 ng·h/mL, the “T(1/2)total” value [2, 19] was 1.4 h and the “Total AUC(0−∞)” value [2, 19] was 507 ng·h/mL. For the same compound, the “Vss, total” value [2, 19] was 27.5 L/m^2, the “Cmax, total” value [2, 19] was 276.7 ng/mL and the Clearancetotal [2, 20] was 19.8 L/hr/m^2. For the same compound, the “Lactone AUC(0−∞)” value [2, 20] was 551 ng·h/mL, the “T(1/2)total” value [2, 20] was 1.7 h and the “Total AUC(0−∞)” value [2, 20] was 663 ng·h/mL. For the same compound, the “Vss, total” value [2, 20] was 28.9 L/m^2, the “Cmax, total” value [2, 20] was 358.5 ng/mL and the Clearancetotal ([2]; day 4 cycle 1, All dosage levels (N=25), mean) was 17.4 ±5.2 L/hr/m^2 and 17.4 L/hr/m^2. The “T(1/2)total” value ([2]; day 4 cycle 1, All dosage levels, mean) was 1.6 h, the “lactone form as share of the total AR-67 AUC (lactone + carboxylate)” value ([2]; human plasma, mean (±SD)) was 87.5% and ~ 87.5% and the “increase of mean clearance of total AR-67 from day 1 to day 4” value ([2]; p=0.0031, Wilcoxon signed rank) was 20%. The elimination half-life ([2]; patients, iv) was ~ 1.4 hr, the elimination profile ([2]; plasma, MTD cohort) was “bi-exponential profile” and the “share of the total concentration in the lactone form” value ([2]; plasma, at each time point, all patients) was “Greater than 80%”.
